For six compounds, Ki and IC50 results are on record in ChEMBL document CHEMBL1121520, “Synthesis of analogues of the carboxyl protease inhibitor pepstatin. Effects of structure on inhibition of pepsin and renin” (J Med Chem, 1980).

Experiment [1] concerns the target Pepsin A (Sus scrofa, UniProt P00791). The experiment in a line: Pepsin inhibition was measured using the synthetic heptapeptide substrate Phe-Gly-His-Phe-(N02)-Phe-Ala- Phe-OMe. Summed up:
(§1)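 Nitrophenylalanine-containing heptapeptide substrate hydrolysis by pepsin; run at five substrate and three inhibitor concentrations per analogue, with Ki calculated by a previously described method.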

In the next experiment the target is Renin (Sus scrofa). The experiment in a line: Inhibition of renin was measured using hog kidney renin and the radiolabeled synthetic substrate, H-Ile-His-Pro-Phe-His-Leu-[14C]Leu-Val-Tyr-Ser-OH.
The target in experiment [2] is Pepsin A (Homo sapiens, UniProt P0DJD9). The experiment in a line: Pepsin inhibition using synthetic heptapeptide substrate Phe-Gly-His-Phe-(N02)-Phe-Ala- Phe-OMe. Summed up: as §1
Pepsin A (Homo sapiens, UniProt P0DJD9), sequence (P0DJD9 whole entry): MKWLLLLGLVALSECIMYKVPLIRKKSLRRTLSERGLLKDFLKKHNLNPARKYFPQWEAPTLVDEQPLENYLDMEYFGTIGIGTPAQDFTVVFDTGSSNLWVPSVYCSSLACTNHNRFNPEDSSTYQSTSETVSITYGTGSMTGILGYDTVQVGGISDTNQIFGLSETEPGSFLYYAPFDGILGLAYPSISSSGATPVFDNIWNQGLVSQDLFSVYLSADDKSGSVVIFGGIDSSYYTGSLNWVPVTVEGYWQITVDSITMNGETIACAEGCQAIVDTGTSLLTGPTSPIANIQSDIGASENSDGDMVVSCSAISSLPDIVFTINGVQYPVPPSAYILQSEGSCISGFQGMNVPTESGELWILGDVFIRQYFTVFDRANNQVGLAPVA

Pepsin A (Sus scrofa, UniProt P00791), sequence (P00791 whole entry): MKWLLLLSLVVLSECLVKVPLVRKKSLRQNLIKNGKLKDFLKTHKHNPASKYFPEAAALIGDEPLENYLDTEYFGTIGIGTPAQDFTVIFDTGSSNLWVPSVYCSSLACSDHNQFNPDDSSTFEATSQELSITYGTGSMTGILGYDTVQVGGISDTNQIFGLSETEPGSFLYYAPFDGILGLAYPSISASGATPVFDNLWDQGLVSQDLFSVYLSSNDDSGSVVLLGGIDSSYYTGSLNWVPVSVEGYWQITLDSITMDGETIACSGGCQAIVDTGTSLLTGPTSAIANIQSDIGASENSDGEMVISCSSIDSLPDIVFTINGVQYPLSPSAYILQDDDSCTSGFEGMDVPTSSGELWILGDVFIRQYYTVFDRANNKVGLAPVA

As usually defined, the Ki is the dissociation constant of the complex between target and ligand, obtained from inhibition or displacement. Lower therefore signals higher affinity. For the compound `CC(C)CCNC(=O)[C@H](C)NC(=O)C[C@H](O)C(CC(C)C)NC(=O)[C@H](NC(=O)CC(C)C)C(C)C` (stereo partly drawn), the affinity at Pepsin A [1] corresponds to a Ki of 1.1 nM.
As to `CC(C)CCNC(=O)[C@H](C)NC(=O)C[C@H](O)NC(C(=O)[C@H](NC(=O)CC(C)C)C(C)C)c1ccccc1` (stereo partly drawn), the Ki on Pepsin A [1] stood at 0.9 nM.
As to `CC(C)CC(=O)N[C@@H](C(=O)N[C@@H](C(=O)NC(CC(C)C)[C@@H](O)CC(=O)N[C@H](C)C(=O)NC(CC(C)C)[C@@H](O)CO)C(C)C)C(C)C` (stereo partly drawn), the Ki on Pepsin A [1] is 0.0457 nM.
What is called IC50 is the concentration needed to halve the response being measured. Low readings indicate higher potency, high ones lower potency. Turning to `CC(C)CCNC(=O)[C@@H](C)NC(=O)C[C@H](O)C(CC(C)C)NC(=O)CC(C)C` (stereo partly drawn), the IC50 against Renin (Sus scrofa) was greater than 330000 nM. Also, the Ki at Pepsin A [1] is 350 nM.
On Renin (Sus scrofa), `CC(C)CC(=O)N[C@@H](C(=O)N[C@@H](CC(C)C)C(O)CC(N)=O)C(C)C` (stereo partly drawn) gave an IC50 greater than 330000 nM. The same compound yielded a Ki on Pepsin A [1] of roughly 1000 nM.
Consider `CC(C)CCNC(=O)[C@H](C)NC(=O)C[C@@H](O)C(CC(C)C)NC(=O)[C@H](NC(=O)CC(C)C)C(C)C` (stereo partly drawn), for which, on Pepsin A [2], the Ki amounted to 3000 nM.
